The source of these data is ChEMBL document CHEMBL1142233, “Treatment of diabetes and atherosclerosis by inhibiting fatty-acid-binding protein aP2” (2007).

Assay [1] can be described thus: Reduction of TNF expression in mouse aP2+/+ macrophage cells relative to control. The assay is classed as functional, cell-based. An outline of the steps:
(§1)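 Mouse aP2⁺/⁺ and aP2-reconstituted aP2⁻/⁻ macrophage lines were grown in RPMI with FBS or 5% LPDS, with inhibitor in DMSO or vehicle. Mcp-1, Il1β, Il6 and Tnf mRNA were measured by SYBR Green qRT-PCR (annealing at 58 °C, 50 cycles), normalized to 18s rRNA and then to untreated cells. Mean ± s.e.m.; at least triplicate.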

In assay [2] the test system is Mus musculus. Kind of assay: Effect on cholesterol level in 5-week old apoE -/- C57BL/6J mouse fed on western diet and 15 mg/kg/day, po drug simultaneously in 5-11 week early intervention study. The format is functional. An outline of the steps: (§2)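 Male Apoe−/− mice on western diet (21% fat, 0.21% cholesterol) from 4–5 weeks of age. Oral gavage for 6 weeks from age 5 or 12 weeks; vehicle 10% 1-methyl-2-pyrrolidone, 5% cremophor EL with ethanol in water. Blood taken after 6 h fast before and after treatment. Glucose by meter; insulin by ELISA; lipids and glycerol colorimetric.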

Assay [3] deals with Mus musculus. As to the kind of experiment: Effect on glycerol level in 5-week old apoE-/- C57BL/6J mouse fed on western diet and administered with 15 mg/kg/day, po drug at 12 week in 12-18 week late intervention study. The assay is classed as functional. An outline of the steps:
as §2

The subject of assay [4] is Mus musculus. As to the kind of experiment: Decrease in Acaca expression in liver of ob/ob mouse at 40 mg/kg/day, po. The assay is classed as functional, organism-based. In outline: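 Liver from male ob/ob mice gavaged daily for 6 weeks from 8 weeks of age, n = 6 per group. mRNA measured by SYBR Green real-time PCR: 95 °C 4 min, then 50 cycles of 95 °C 15 s, 58 °C 30 s, 72 °C 30 s. Normalized to 18s rRNA.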

Assay [5] can be described thus: Reduction of Mcp1 expression mouse aP2-/-R macrophage cells (re-expression of aP2) relative to control. The assay is classed as functional, cell-based. In outline: as §1
In assay [6] the target is Apolipoprotein A-I (Homo sapiens) (UniProt P02647). As to the kind of experiment: Increase in APOA1-mediated cholesterol in human THP1 cells at 25 uM relative to control. The settings on record: THP-1. The format is cell-based. An outline of the steps:
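Macrophages loaded 24 h in RPMI with 5% LPDS, 1 μCi ml⁻¹ ³H-cholesterol and 50 μg ml⁻¹ acLDL, ± 25 μM inhibitor. Equilibrated 24 h in 0.2% fatty-acid-free BSA ± inhibitor, then 4 h ± APOA1 20 μg ml⁻¹. Efflux = medium ³H as % of total, per mg protein; mouse lines normalized to untreated aP2+/+.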

Assay [7] has as its system Mus musculus. Kind of assay: Increase in insulin-stimulated IRbeta tyrosine 1162/1163 phosphorylation in ob/ob mouse liver at 40 mg/kg/day, po relative to control. The format is functional, organism-based. An outline of the steps:
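Male ob/ob mice got 40 mg kg⁻¹ d⁻¹ by oral gavage or vehicle. After a 6 h fast under tribromoethanol anaesthesia, portal-vein insulin (2 IU kg⁻¹) or PBS was given. Liver was removed 3 min later, lysed and western-blotted for IRβ pTyr1162/1163 and AKT pSer473 against total IRβ and AKT, then quantified.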

The test system of assay [8] is Mus musculus. As to the kind of experiment: Decrease in blood glucose level in fed ob/ob mouse at 40 mg/kg/day, po after 2 weeks. The assay is classed as functional, organism-based. An outline of the steps: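 Male ob/ob mice given oral gavage daily for 6 weeks from 8 weeks old, n = 6 per group. Blood taken after 6 h fast before and after treatment; fed glucose taken at week 2. Glucose by meter on 3 μl whole blood, insulin by ultrasensitive ELISA, cholesterol, FFA and glycerol by colorimetric microplate assays.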

Active and inactive are the calls of the source. The calls are words filed in the database; no cut-off is given here.

Sequence of Apolipoprotein A-I (Homo sapiens) (P02647 whole entry): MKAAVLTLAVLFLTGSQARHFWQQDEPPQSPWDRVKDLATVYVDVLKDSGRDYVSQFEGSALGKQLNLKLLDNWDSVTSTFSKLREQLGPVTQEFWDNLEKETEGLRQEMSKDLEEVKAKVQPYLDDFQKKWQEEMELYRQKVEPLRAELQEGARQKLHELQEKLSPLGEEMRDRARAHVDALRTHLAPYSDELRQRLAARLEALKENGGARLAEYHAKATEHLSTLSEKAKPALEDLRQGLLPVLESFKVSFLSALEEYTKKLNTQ

`CCc1c(-c2ccccc2)c(-c2ccccc2)nn1-c1ccccc1-c1cccc(OCC(=O)O)c1`: the outcome (in assay [1]; with Mus musculus [4]; in assay [5]; in assay [6]; in the assay with Mus musculus [7]; with Mus musculus [8]) was Active. Also, the Activity was 1465.3 mg/dL in the assay with Mus musculus [2] and 3.55 mM in the assay on Mus musculus [3].
